The values below come from ChEMBL document CHEMBL1156657, “Structures and absolute configurations of sulfate-conjugated triterpenoids including an antifungal chemical defense of the green macroalga Tydemania expeditionis” (J Nat Prod, 2008).

In one series the test system is CCRF-CEM. Kind of series: Antitumor activity against human CCRF-CEM cells after 72 hrs by MTT assay. Format: functional, cell-based. Summed up:
(§1)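 Cells seeded in 96-well plates; compounds added 24 h after seeding and left on for 72 h. Viable cells read spectrophotometrically after MTS tetrazolium staining, with dye conversion taken as proportional to live cells. IC50 for each cell line derived from dose–response curves.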
In general terms: Tetrazolium assays rely on reduction of a dye to a coloured formazan, in cell work by metabolically active cells.

The test system of the next series is DU-4475. In words: Antitumor activity against human DU4475 cells after 72 hrs by MTT assay. Format: functional, cell-based. To be noted: DU-4475, 72 h.
In the next series the test system is DU-145. In words: Antitumor activity against human Du145 cells after 72 hrs by MTT assay. It is filed as functional, cell-based. To be noted: DU-145, 72 h. Summed up:
as §1

A further series concerns BT-549. In words: Antitumor activity against human BT549 cells after 72 hrs by MTT assay. Format: functional, cell-based. Conditions: BT-549, 72 h. In outline: as §1
The next series has as its system Rotifers. Kind of series: Toxicity against Rotifers assessed as feeding at 10 ppm after 45 mins by injestion toxicity assay. Format: organism-based. Conditions: rotifera, in vivo, 0.75 h.
The subject of a further series is HCT-116. Kind of series: Antitumor activity against human HCT116 cells after 72 hrs by MTT assay. It is filed as functional, cell-based. Conditions: HCT-116, 72 h. In outline: as §1
For the next series, the system named is MDA-MB-468. In words: Antitumor activity against human MDA-MB-468 cells after 72 hrs by MTT assay. Format: functional, cell-based. Conditions: MDA-MB-468, 72 h. In outline:
as §1

In a further series the test system is PC-3. Kind of series: Antitumor activity against human PC3 cells after 72 hrs by MTT assay. Format: functional, cell-based. Conditions: PC-3, 72 h. Summed up:
as §1

Series [1] is described as follows: Antitumor activity against human LNCaP-FGC cells after 72 hrs by MTT assay. To be noted: LNCaP-Clone-FGC. Format: functional, cell-based. In outline: as §1
Another series relates to MDA-MB-231. In words: Antitumor activity against human MDA-MB-231 cells after 72 hrs by MTT assay. It is filed as functional, cell-based. To be noted: MDA-MB-231, 72 h. In outline:
as §1

Series [2] can be described thus: Antitumor activity against human A2780/DDP-S cells after 72 hrs by MTT assay. Conditions: A2780, 72 h. It is filed as functional, cell-based. In outline:
as §1

Another series relates to SHP77. Kind of series: Antitumor activity against human SHP77 cells after 72 hrs by MTT assay. Format: functional, cell-based. To be noted: SHP77, 72 h. In outline:
as §1

The test system of another series is NCI-H446. Kind of series: Antitumor activity against human NCI-H446 cells after 72 hrs by MTT assay. It is filed as functional, cell-based. To be noted: NCI-H446, 72 h. In outline:
as §1

Series [3] has as its system Lindra thalassiae. Kind of series: Antifungal activity against Lindra thalassiae ATCC 56663 after 6 days. It is filed as functional, organism-based. Conditions: Lindriella thalassiae, ATCC 56663, 144 h. Summed up: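 Growth inhibition of marine fungal pathogen Lindra thalassiae ATCC 56663. IC50 derived from dose–response curves.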
Series [4] relates to Lindra thalassiae. In words: Antifungal activity against Lindra thalassiae ATCC 56663 at 0.67 mg/mL after 6 days. It is filed as functional, Lindriella thalassiae.

Consider `CC(C)=CC(=O)C[C@@H](C)[C@H]1CC[C@@]2(C)[C@@H]3CC[C@H]4[C@](C)(COS(=O)(=O)[O-])[C@@H](O)CC[C@@]45C[C@@]35CC[C@]12C.[Na+]`, for which the IC50 with CCRF-CEM, in the series on DU-4475, in the series with DU-145, in the series with BT-549, in the series with HCT-116 and with MDA-MB-468 was 6 µM throughout. Moreover, the IC50 (with PC-3; in [1]; with MDA-MB-231; in series [2]; with SHP77; in the series with NCI-H446) was 6 µM throughout. For the same compound, the Activity in the series on Rotifers is recorded as 9%.

Turning to `CC(C)=CC(=O)C[C@@H](C)[C@H]1CC[C@@]2(C)[C@@H]3CC[C@H]4[C@](C)(COS(=O)(=O)[O-])[C@@H](OS(=O)(=O)[O-])CC[C@@]45C[C@@]35CC[C@]12C.[Na+].[Na+]`, the IC50 with CCRF-CEM, with DU-4475, in the series on DU-145, in the series with BT-549, with HCT-116 and with MDA-MB-468 was 31 µM each time. For the same compound, the IC50 (with PC-3; in series [1]; in the series with MDA-MB-231; in series [2]; in the series on SHP77; in the series on NCI-H446) was 31 µM throughout. Moreover, the Activity in the series with Rotifers was 9%.

Regarding `CC(C)CC(=O)C[C@@H](C)[C@H]1CC[C@@]2(C)[C@@H]3CC[C@H]4[C@](C)(COS(=O)(=O)[O-])[C@@H](OS(=O)(=O)[O-])CC[C@@]45C[C@@]35CC[C@]12C.[Na+].[Na+]`, the IC50 in the series on CCRF-CEM, in the series with DU-4475, in the series with DU-145, in the series on BT-549, with HCT-116 and in the series on MDA-MB-468 was 31 µM in each case. Also, the half-maximal inhibitory concentration (IC50) (in the series on PC-3; in series [1]; in the series on MDA-MB-231; in series [2]; in the series on SHP77; with NCI-H446) was 31 µM each time. For the same compound, in the series with Rotifers, the Activity was 9%.

Turning to `CC(C)C[C@H](O)C[C@@H](C)[C@H]1CC[C@@]2(C)[C@@H]3CC[C@H]4[C@](C)(COS(=O)(=O)O)[C@@H](O)CC[C@@]45C[C@@]35CC[C@]12C`, the IC50 – broadly, the midpoint of a concentration-inhibition curve – in the series on Lindra thalassiae [3] was determined as 55 µM.

On to `CC(C)C[C@H](O)C[C@@H](C)[C@H]1CC[C@@]2(C)[C@@H]3CC[C@H]4[C@](C)(CO)[C@@H](OS(=O)(=O)O)CC[C@@]45C[C@@]35CC[C@]12C`, for which, in the series on Lindra thalassiae [3], the IC50 was found to be 30 µM.

On to `CC(C)CC(=O)C[C@@H](C)[C@H]1CC[C@@]2(C)C3=C(CC[C@]12C)[C@@]1(C)CC[C@H](OS(=O)(=O)[O-])[C@@](C)(COS(=O)(=O)[O-])[C@@H]1CC3.[Na+].[Na+]`, for which the IC50 in the series on CCRF-CEM, in the series with DU-4475, in the series on DU-145, in the series on BT-549, in the series with HCT-116 and with MDA-MB-468 was 31 µM each time. In addition, the half-maximal inhibitory concentration (IC50) (with PC-3; in [1]; in the series on MDA-MB-231; in series [2]; in the series with SHP77; with NCI-H446) was 31 µM throughout. In addition, the Activity in the series with Rotifers came to 9%.

For `CC(C)C[C@H](O)C[C@@H](C)[C@H]1CC[C@@]2(C)[C@@H]3CC[C@H]4[C@](C)(COS(=O)(=O)[O-])[C@@H](OS(=O)(=O)[O-])CC[C@@]45C[C@@]35CC[C@]12C.[Na+].[Na+]`, the IC50 in the series with CCRF-CEM, with DU-4475, with DU-145, with BT-549, in the series on HCT-116 and in the series with MDA-MB-468 was 31 µM throughout. For the same compound, the IC50 (in the series on PC-3; in series [1]; in the series on MDA-MB-231; in series [2]; with SHP77; in the series with NCI-H446) was 31 µM throughout. The same compound came in with a concentration for half-maximal inhibition (IC50) with Lindra thalassiae [3] of 26 µM. Besides, the Activity with Lindra thalassiae [4] was 670 µg/mL; with Rotifers, 9%.

In the case of `CC(C)=CC(=O)C[C@@H](C)[C@H]1CC[C@@]2(C)[C@@H]3CC[C@H]4[C@](C)(CO)[C@@H](O)CC[C@@]45C[C@@]35CC[C@]12C`, the concentration for half-maximal inhibition (IC50) with CCRF-CEM, with DU-4475, in the series with DU-145, in the series on BT-549, with HCT-116 and in the series with MDA-MB-468 was 6 µM throughout. Besides, the IC50 (with PC-3; in series [1]; in the series with MDA-MB-231; in [2]; in the series on SHP77; with NCI-H446) was 6 µM each time. Also, the Activity with Rotifers came to 9%.

Turning to `CC(C)=CC(=O)C[C@@H](C)[C@H]1CC[C@@]2(C)[C@@H]3CC[C@H]4[C@](C)(CO)[C@@H](OS(=O)(=O)[O-])CC[C@@]45C[C@@]35CC[C@]12C.[Na+]`, the IC50 with CCRF-CEM, in the series on DU-4475, in the series on DU-145, with BT-549, in the series with HCT-116 and in the series on MDA-MB-468 was 6 µM throughout. For the same compound, the IC50 (with PC-3; in series [1]; in the series with MDA-MB-231; in [2]; in the series with SHP77; in the series with NCI-H446) was 6 µM each time. In addition, in the series with Rotifers, the Activity was determined as 9%.
